Measurements from ChEMBL document CHEMBL4715728, “New bifunctional antioxidant/σ1 agonist ligands: Preliminary chemico-physical and biological evaluation” (Bioorg Med Chem, 2016).
Active and inactive are the calls of the source. The calls are words filed in the database; no cut-off is given here.

Key:
[1] = Antioxidant activity in Sprague-Dawley rat Cerebral cortex neuron assessed as total antioxidant capacity by measuring trolox equivalents at 1 uM after 24 hrs; type: functional
In short: (§1)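 Primary cerebral cortex neurons from rat fetuses, grown on poly-D-lysine in neurobasal medium with fetal calf serum (5% CO2, 37 °C), tested after 8 days in culture. Compounds in DMSO (0.5%) or sterile water were added and incubated 24 h at 37 °C. Cells were washed in ice-cold PBS and homogenized in 0.9% saline. Intracellular TAC (Trolox equiv.) and TOS (H2O2 equiv.) were read by kit. Ascorbic acid 10 µM (TAC) and H2O2 25 µM (TOS) served as positive controls. Four independent experiments.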

[2] = Antioxidant activity in Sprague-Dawley rat Cerebral cortex neuron assessed as total antioxidant capacity by measuring trolox equivalents at 0.1 uM after 24 hrs; type: functional; in short: as §1
[3] = Displacement of [3H]-DTG from Sigma 2 receptor in guinea pig brain membrane incubated for 120 mins in presence of sigma1 blocker (+)-SKF-10047 by liquid scintillation counting method; type: cell membranes, Cavia porcellus
[4] = Antioxidant activity in Sprague-Dawley rat Cerebral cortex neuron assessed as total oxidative stress level by measuring H2O2 equivalents at 25 uM after 24 hrs (reference value: 2.3 +/- 0.3 umol/L); type: functional; in short: as §1
[5] = Stability of compound in non-enzymatic stimulated-gastric fluid at pH 1.3 assessed as half life by HPLC-UV assay; type: physicochemical; details: non-enzymatic simulated gastric fluid
In short: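 Chemical hydrolysis in 0.02 M HCl buffer pH 1.3 (non-enzymatic simulated gastric fluid) or 0.02 M phosphate buffer pH 7.4, each containing 20% acetonitrile, at 37 °C. Started by adding the 10^-4 M acetonitrile stock. Samples taken over time and analyzed by HPLC-UV at 220 nm. Rate constants are means of triplicates.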

[6] = Antioxidant activity in Sprague-Dawley rat Cerebral cortex neuron assessed as total oxidative stress level by measuring H2O2 equivalents at 50 uM after 24 hrs (reference value: 2.3 +/- 0.3 umol/L); type: functional; in short: as §1
[7] = Cytotoxicity against Sprague-Dawley rat Cerebral cortex neuron assessed as LDH activity at 10 uM incubated for 24 hrs by LDH assay; type: tissue-based
In short: (§2)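 Primary fetal rat cortical neurons, matured 8 days on poly-D-lysine, exposed 24 h at 37 °C to compound (0.1–100 µM; DMSO 0.5% or water vehicle). LDH released into 100 µl culture medium was measured by kit as the rate of NAD+ reduction (absorbance increase at 490 nm). Positive control was mitomycin C. Four independent experiments.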

Cavia porcellus = species on record: Cavia porcellus; test: Selectivity ratio of Ki for displacement of [3H]-DTG from sigma2 receptor in guinea pig brain membrane to Ki for displacement of [3H]-(+)-pentazocine from sigma1 receptor in guinea pig brain membrane; type: cell membranes
[8] = Stability of compound in fasted state stimulated intestinal fluid at pH 7.4 assessed as rate of compound hydrolysis in presence of 40 mg/ml pancreatin by HPLC-UV assay; type: ADME; details: simulated gi fluid
In short: (§3)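 HCl buffer with pepsin or phosphate buffer with pancreatin (10 or 40 mg/ml), preincubated at 37 °C. Drug stock (50 µM in ethanol/fasted state intestinal fluid 1:9) added and shaken at 37 °C, 650 rpm. Samples quenched with ice-cold acetonitrile containing 0.5% formic acid, centrifuged at 2 °C, and the supernatant assayed by HPLC-UV. Three experiments.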

[9] = Cytotoxicity against Sprague-Dawley rat Cerebral cortex neuron assessed as LDH activity at 25 uM incubated for 24 hrs by LDH assay (reference value: […]); type: tissue-based; in short: as §2
[10] = Stability of compound in human plasma assessed as half life by HPLC-UV assay; type: ADME, cell-free
In short: (§4)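 Citrated human or rat plasma diluted to 80% with 0.02 M phosphate buffer pH 7.4, 37 °C with shaking. Compound added from a 1 mg/ml acetonitrile stock. Aliquots deproteinized with 0.01 M HCl in methanol, centrifuged, and analyzed by HPLC-UV (C8 column, KH2PO4/methanol pH 2.5, 220 nm). Remaining intact compound plotted against time. Three experiments.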

[11] = Stability of compound in rat plasma assessed as rate of compound hydrolysis by HPLC-UV assay; type: ADME, cell-free; in short: as §4
[12] = Stability of compound in fasted state stimulated intestinal fluid at pH 7.4 assessed as rate of compound hydrolysis in presence of 10 mg/ml pancreatin by HPLC-UV assay; type: ADME; details: simulated gi fluid; in short: as §3
[13] = Cytotoxicity against Sprague-Dawley rat Cerebral cortex neuron assessed as cell viability at 100 uM incubated for 24 hrs by MTT assay relative to control; type: tissue-based; details: cerebral cortex neurons, read-out: Activity
In short: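 Primary fetal rat cortical neurons, matured 8 days, treated 24 h at 37 °C with compound (0.1–100 µM; 0.5% DMSO or water vehicle). MTT 0.7 mg/ml was then added for 30 min at 37 °C, and formazan was extracted with isopropanol/formic acid (95:5) and read at 560 nm. Untreated control was set as 100% viability. Four independent experiments.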

[14] = Antioxidant activity in Sprague-Dawley rat Cerebral cortex neuron assessed as total antioxidant capacity by measuring trolox equivalents at 25 uM after 24 hrs; type: functional; in short: as §1
[15] = target: Sigma non-opioid intracellular receptor 1 (Cavia porcellus, UniProt Q60492); test: Displacement of [3H]-(+)-pentazocine from sigma1 receptor in guinea pig brain membrane incubated for 150 mins by liquid scintillation counting method; type: cell membranes
In short: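 Guinea pig brain membranes (500 µg protein) in 50 mM Tris-HCl pH 7.4 with 3 nM [3H]-(+)-pentazocine. […] Incubated 150 min at 37 °C, then filtered on PEI-soaked GF/B filters and counted by scintillation. Ki obtained by EBDA/LIGAND; three determinations.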

Mus musculus [16] = test: In vivo agonist activity at sigma 1 receptor in Swiss […] mouse assessed as modulation of morphine-induced analgesic effect by measuring tail flick latency at 1 mg/kg, ip preincubated for 45 mins followed by morphine treatment after 90 mins by radiant heat tail-flick method; type: functional, organism-based; details: time 135.0 min
Mus musculus [17] = test: In vivo agonist activity at sigma 1 receptor in Swiss […] mouse assessed as modulation of morphine-induced analgesic effect by measuring tail flick latency at 1 mg/kg, ip measured after 90 mins by radiant heat tail-flick method; type: functional, organism-based

Sequence of Sigma non-opioid intracellular receptor 1 (Q60492 whole entry): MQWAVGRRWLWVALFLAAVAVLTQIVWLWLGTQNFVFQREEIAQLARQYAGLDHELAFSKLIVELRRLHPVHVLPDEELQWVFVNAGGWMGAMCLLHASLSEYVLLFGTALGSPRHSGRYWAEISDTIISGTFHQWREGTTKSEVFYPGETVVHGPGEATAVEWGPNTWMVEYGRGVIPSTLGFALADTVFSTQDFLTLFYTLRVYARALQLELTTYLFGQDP

Compound	Ki [3] [nM]	half-life [5] [h]	Ratio Ki (Cavia porcellus)	Drug degradation [8] [h⁻¹]	half-life [10] [h]	Drug degradation [11] [h⁻¹]	Drug degradation [12] [h⁻¹]	Ki [15] [nM]	TAC [1] [mmol/L]	TAC [2] [mmol/L]	Activity [4] [µmol/L]	Activity [6] [µmol/L]	Activity [7] [mU/ml]	Activity [9] [mU/ml]	viability at 24 h, 100 µM [13] [%]	TAC [14] [mmol/L]	Activity (Mus musculus [16])	Activity (Mus musculus [17])
O=C(CCCCC1CCSS1)N1CCN(Cc2ccc(F)cc2)CC1 (centres undefined)	1300	88	448	0.021	4.21	0.237	0.009	2.9	11.2	10.9	0.5	0.5	0.34	0.32	96.7	13.9	Active	inactive
O=C(CCCCC1CCSS1)N1CCN(Cc2ccccc2)CC1 (centres undefined)		93		0.072	1.76		0.031		11.1	10.4	0.5	0.5	0.32	0.32	95.4	12.9	Active	inactive

Now from value to compound, other results behind:

Ki [3] [nM]	half-life [5] [h]	Ratio Ki (Cavia porcellus)	Drug degradation [8] [h⁻¹]	half-life [10] [h]	Drug degradation [11] [h⁻¹]	Drug degradation [12] [h⁻¹]	Ki [15] [nM]	Compound	TAC [1] [mmol/L]	TAC [2] [mmol/L]	Activity [4] [µmol/L]	Activity [6] [µmol/L]	Activity [7] [mU/ml]	Activity [9] [mU/ml]	viability at 24 h, 100 µM [13] [%]	TAC [14] [mmol/L]	Activity (Mus musculus [16])	Activity (Mus musculus [17])
1500	52	484	0.245	0.61	1.506	0.249	3.1	COc1ccc(CN2CCC(OC(=O)CCCCC3CCSS3)CC2)cc1 (centres undefined)	11.3	10.8	0.5	0.5	0.34	0.32	91.2	11.4		
2460	240	432	0.017	5.28	0.168	0.011	5.7	COc1ccc(CN2CCN(C(=O)CCCCC3CCSS3)CC2)cc1 (centres undefined)	11.2	10.5	0.5	0.5	0.3	0.29	89.3	11.3		
	58.7		7.615	0.43		2.389		O=C(CCCCC1CCSS1)OC1CCN(Cc2ccccc2)CC1 (centres undefined)	10.9	10.8	0.5	0.4	0.29	0.32	97.8	13.8	Active	inactive
6500	47	1580		0.81	1.238		4.1	O=C(CCCCC1CCSS1)OC1CCN(Cc2ccc(F)cc2)CC1 (centres undefined)	11.2	11	0.4	0.5	0.29	0.3	95.6	12.6	Active	inactive
